# According to ChEMBL document CHEMBL4261489, “Quantitative measurement of intracellular HDAC1/2 drug occupancy using a trans-cyclooctene largazole thiol probe” (Medchemcomm, 2017):
# Calls of active or inactive are those of the source. The rule behind the calls is not given here.
# Tests used:
# [1] = target: T1, Histone deacetylase 2 (Homo sapiens, UniProt Q92769)
# [2] = Apparent permeability of the compound; format: ADME; conditions: not told
# [3] = target: T2, Histone deacetylase 1 (Homo sapiens, UniProt Q13547); experiment: Competitive binding affinity to HDAC1 in human CD34positive cell-derived erythroid progenitor cells in presence of largazole thiol by tetrazine-PEG4-biotin-based SDS-PAGE/immunoblot analysis
# T2 sequence (Q13547 whole entry): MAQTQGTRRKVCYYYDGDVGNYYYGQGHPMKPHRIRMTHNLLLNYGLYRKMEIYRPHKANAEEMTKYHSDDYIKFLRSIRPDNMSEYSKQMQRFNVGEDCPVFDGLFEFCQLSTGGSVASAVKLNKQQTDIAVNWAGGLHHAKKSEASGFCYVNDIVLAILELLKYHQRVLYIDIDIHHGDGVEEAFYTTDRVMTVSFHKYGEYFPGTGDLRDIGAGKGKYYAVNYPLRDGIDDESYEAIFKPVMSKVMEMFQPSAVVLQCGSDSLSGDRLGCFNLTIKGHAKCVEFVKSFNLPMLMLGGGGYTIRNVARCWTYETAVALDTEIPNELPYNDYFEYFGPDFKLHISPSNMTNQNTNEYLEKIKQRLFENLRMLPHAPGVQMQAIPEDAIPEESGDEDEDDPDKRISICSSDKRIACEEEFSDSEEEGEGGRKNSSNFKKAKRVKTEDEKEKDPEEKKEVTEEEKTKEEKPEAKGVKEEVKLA
# How it was run: (§1)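 Mobilized peripheral blood CD34+ cells were expanded 7 days with CC100 cytokines, then 4 days in erythroid medium (SCF, IL-3, EPO, dexamethasone, β-estradiol). Cells got DMSO or 1–100 nM inhibitor (37 °C, 2 h or 24 h), then 3 μM TCO largazole thiol for 10 min. Lysates were clicked with 50 μM tetrazine-PEG4-biotin, pulled down on streptavidin and immunoblotted for HDAC1/2. Occupancy versus vehicle gave OC50 by sigmoidal fit.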
# [4] = target: T1, Histone deacetylase 2; experiment: Competitive binding affinity to HDAC2 in human CD34positive cell-derived erythroid progenitor cells in presence of largazole thiol by tetrazine-PEG4-biotin-based SDS-PAGE/immunoblot analysis
# How it was run: as §1
# [5] = target: Histone deacetylase 3 (Homo sapiens) (UniProt O15379); experiment: Binding affinity to HDAC3 in human CD34positive cell-derived erythroid progenitor cells by tetrazine-PEG4-biotin-based SDS-PAGE/immunoblot analysis
# Chain of Histone deacetylase 3 (Homo sapiens) (O15379 whole entry): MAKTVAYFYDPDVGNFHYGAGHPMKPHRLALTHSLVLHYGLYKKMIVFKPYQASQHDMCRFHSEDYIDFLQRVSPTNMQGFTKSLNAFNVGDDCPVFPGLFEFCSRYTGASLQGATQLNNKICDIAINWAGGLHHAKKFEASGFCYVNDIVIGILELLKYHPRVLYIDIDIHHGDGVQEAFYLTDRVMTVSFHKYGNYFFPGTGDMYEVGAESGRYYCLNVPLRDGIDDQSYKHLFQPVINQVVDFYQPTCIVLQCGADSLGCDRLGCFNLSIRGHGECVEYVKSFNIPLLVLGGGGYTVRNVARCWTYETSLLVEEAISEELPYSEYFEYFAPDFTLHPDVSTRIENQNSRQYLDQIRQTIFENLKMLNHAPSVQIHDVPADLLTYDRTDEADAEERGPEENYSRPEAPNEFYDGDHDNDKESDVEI
# [6] = target: T2, Histone deacetylase 1; experiment: Binding affinity to HDAC1 in human CD34positive cell-derived erythroid progenitor cells up to 3 uM by tetrazine-PEG4-biotin-based SDS-PAGE/immunoblot analysis
# [7] = target: T1, Histone deacetylase 2; experiment: Binding affinity to HDAC2 in human CD34positive cell-derived erythroid progenitor cells up to 3 uM by tetrazine-PEG4-biotin-based SDS-PAGE/immunoblot analysis
# [8] = target: T2, Histone deacetylase 1; experiment: Binding affinity to HDAC1 in human CD34positive cell-derived erythroid progenitor cells measured up to 120 mins by tetrazine-PEG4-biotin-based SDS-PAGE/immunoblot analysis
# [9] = target: T1, Histone deacetylase 2; experiment: Binding affinity to HDAC2 in human CD34positive cell-derived erythroid progenitor cells measured up to 120 mins by tetrazine-PEG4-biotin-based SDS-PAGE/immunoblot analysis
# [10] = target: T2, Histone deacetylase 1; experiment: Inhibition of C-terminal FLAG/His-tagged full length recombinant human HDAC1 expressed in baculovirus infected Sf9 insect cells using HDAC substrate 3 after 30 mins by fluorescence assay
# How it was run: (§2)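 Fluorogenic deacetylation was run at 37 °C for 30 min in HEPES pH 7.5 buffer with NaCl, KCl, Tween 20, TCEP and BSA. Enzyme and substrate were: HDAC1 10 ng, HDAC2 5 ng or HDAC3 2 ng with 10 µM substrate 3; HDAC8 10 ng with 2 µM class 2a substrate 1. Compound ran at 0.001–10000 nM. Developer was added for 20 min at RT and fluorescence read at Ex360/Em460.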
# [11] = target: T1, Histone deacetylase 2; experiment: Inhibition of C-terminal FLAG or His-tagged full length recombinant human HDAC2 expressed in baculovirus infected Sf9 insect cells using HDAC substrate 3 after 30 mins by fluorescence assay
# How it was run: as §2
# [12] = target: Histone deacetylase 3/Nuclear receptor corepressor 2 (HDAC3/NCoR2) (Homo sapiens, UniProt O15379); experiment: Inhibition of C-terminal His-tagged full length recombinant human HDAC3/N-terminal GST-tagged NCOR2 (395 to 489 residues) expressed in baculovirus infected Sf9 insect cells using HDAC substrate 3 after 30 mins by fluorescence assay
# Chain of Histone deacetylase 3/Nuclear receptor corepressor 2 (HDAC3/NCoR2) (O15379 whole entry, the tested form may be a part): as the sequence (O15379 whole entry) above
# Chain of Histone deacetylase 3/Nuclear receptor corepressor 2 (HDAC3/NCoR2) (Q9Y618 whole entry, further chain, the tested form may be a part): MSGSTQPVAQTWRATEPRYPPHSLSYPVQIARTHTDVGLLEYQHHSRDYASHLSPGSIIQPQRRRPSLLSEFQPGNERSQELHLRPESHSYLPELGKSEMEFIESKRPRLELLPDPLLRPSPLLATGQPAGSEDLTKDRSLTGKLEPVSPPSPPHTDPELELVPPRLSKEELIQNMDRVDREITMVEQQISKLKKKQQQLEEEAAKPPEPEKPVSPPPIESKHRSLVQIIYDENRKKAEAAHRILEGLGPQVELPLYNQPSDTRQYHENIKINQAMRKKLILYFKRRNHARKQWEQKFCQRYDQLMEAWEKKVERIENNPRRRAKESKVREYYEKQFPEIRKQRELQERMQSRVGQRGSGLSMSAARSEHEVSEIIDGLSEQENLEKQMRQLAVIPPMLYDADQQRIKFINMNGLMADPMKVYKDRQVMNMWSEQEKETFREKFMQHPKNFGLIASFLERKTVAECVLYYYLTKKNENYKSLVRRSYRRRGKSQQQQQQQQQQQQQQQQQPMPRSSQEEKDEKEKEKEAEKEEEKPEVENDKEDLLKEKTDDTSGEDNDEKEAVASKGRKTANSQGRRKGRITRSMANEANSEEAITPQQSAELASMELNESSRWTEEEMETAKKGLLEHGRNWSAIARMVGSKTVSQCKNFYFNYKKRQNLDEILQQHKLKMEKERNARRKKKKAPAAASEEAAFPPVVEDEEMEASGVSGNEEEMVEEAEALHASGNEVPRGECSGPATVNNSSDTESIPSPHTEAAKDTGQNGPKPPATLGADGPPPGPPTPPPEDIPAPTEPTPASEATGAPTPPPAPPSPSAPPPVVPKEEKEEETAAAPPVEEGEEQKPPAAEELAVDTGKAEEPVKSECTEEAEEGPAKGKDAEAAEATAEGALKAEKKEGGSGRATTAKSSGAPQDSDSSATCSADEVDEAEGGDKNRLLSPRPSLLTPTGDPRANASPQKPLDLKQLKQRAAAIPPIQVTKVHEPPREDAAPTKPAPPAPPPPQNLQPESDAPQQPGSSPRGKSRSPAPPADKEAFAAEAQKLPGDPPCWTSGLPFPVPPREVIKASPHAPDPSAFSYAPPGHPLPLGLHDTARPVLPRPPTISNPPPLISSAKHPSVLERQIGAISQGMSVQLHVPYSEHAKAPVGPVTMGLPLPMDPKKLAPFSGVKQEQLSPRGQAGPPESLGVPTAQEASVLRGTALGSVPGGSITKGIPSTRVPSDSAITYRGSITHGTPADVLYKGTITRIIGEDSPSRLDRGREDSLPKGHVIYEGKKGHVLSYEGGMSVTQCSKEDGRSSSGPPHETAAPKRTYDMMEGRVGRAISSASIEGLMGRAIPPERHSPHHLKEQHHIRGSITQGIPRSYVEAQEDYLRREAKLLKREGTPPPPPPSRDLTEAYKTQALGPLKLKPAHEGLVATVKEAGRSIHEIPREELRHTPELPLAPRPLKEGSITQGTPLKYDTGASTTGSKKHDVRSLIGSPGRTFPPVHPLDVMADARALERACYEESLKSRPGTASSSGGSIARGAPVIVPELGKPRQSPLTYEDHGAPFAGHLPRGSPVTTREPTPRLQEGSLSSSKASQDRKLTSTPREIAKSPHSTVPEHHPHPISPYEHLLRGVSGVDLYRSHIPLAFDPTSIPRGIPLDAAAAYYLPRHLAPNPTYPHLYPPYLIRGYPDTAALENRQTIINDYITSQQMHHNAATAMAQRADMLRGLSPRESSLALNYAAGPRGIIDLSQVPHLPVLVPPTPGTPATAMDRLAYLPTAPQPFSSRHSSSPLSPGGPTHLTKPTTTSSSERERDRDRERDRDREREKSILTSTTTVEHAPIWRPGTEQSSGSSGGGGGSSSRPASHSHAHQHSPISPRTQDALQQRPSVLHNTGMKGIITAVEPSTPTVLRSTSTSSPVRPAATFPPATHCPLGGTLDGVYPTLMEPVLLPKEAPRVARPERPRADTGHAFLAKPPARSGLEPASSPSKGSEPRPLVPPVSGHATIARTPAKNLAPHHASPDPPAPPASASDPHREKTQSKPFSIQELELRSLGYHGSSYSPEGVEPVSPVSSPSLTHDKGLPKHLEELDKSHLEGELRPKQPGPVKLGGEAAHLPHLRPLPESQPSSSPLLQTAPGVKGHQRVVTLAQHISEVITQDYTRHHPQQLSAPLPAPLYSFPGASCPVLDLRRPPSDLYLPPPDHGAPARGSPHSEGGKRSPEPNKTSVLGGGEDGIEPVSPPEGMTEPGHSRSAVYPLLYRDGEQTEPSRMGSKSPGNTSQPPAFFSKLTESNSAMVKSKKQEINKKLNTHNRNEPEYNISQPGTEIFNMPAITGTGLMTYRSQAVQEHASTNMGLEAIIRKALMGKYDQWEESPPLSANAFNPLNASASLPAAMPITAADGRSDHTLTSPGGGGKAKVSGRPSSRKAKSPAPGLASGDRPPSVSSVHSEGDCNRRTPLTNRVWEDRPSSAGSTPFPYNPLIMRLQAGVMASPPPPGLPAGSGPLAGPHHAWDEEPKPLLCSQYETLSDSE
# How it was run: as §2
# [13] = target: T3, Histone deacetylase 8 (Homo sapiens, UniProt Q9BY41); experiment: Inhibition of C-terminal His-tagged full length recombinant human HDAC8 expressed in baculovirus infected Sf9 insect cells using HDAC class 2a substrate 1 after 30 mins by fluorescence assay
# T3 sequence (Q9BY41 whole entry): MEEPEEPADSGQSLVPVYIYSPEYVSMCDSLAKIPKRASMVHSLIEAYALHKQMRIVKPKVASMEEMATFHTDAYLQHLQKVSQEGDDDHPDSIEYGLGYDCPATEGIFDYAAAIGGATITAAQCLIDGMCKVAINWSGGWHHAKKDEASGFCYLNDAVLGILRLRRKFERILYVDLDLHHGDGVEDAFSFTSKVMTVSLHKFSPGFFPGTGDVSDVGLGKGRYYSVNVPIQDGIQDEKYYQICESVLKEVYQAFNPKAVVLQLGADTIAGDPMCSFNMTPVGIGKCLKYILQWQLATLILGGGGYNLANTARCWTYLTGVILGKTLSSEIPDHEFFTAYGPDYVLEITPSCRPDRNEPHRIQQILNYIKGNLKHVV
# How it was run: as §2
# T1 sequence (Q92769 whole entry): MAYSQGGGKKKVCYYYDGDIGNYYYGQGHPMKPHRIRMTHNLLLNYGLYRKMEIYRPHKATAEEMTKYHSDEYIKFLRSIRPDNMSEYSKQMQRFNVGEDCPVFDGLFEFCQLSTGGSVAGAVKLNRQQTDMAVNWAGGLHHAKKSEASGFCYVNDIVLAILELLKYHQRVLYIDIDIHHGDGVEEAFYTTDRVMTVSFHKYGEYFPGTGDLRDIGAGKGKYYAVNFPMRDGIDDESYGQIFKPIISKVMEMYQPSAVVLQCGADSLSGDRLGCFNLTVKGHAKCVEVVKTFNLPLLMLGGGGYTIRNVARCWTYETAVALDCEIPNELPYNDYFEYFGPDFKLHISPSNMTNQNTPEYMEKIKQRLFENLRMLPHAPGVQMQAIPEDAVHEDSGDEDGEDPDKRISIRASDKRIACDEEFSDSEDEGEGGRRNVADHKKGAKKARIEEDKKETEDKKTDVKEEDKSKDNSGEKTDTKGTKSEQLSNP
Occ50 [1] [nM],Papp [2] [×10⁻⁶ cm/s],Activity [3],Activity [4],Activity [5],Activity [6],Activity [7],Activity [8],Activity [9],IC50 [10] [nM],IC50 [11] [nM],IC50 [12] [nM],IC50 [13] [nM],Structure (SMILES)
3,,,,,,,,,,,,,O=C(/C=C/c1ccc(CN(CCO)CCc2c[nH]c3ccccc23)cc1)NO
,3.23,Active,Active,inactive,Active,Active,Active,Active,1.9,6.6,1.1,1110,C[C@@]12CSC(=N1)c1csc(n1)CNC(=O)C[C@@H](/C=C/CCS)OC(=O)[C@H](CCCCNC(=O)O[C@@H]1CC/C=C/CCC1)NC2=O
